Experiments:
786-O cells [1] = test: Cytotoxicity assay; type: cell-based; conditions: 24 h, series of concentrations, DMSO less than 1% (Fig. 3j)
Procedure, shortened: (§1)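 Cells were seeded at 5 × 10³ per well in 96-well plates and allowed to adhere overnight. Test compound was serially diluted from a concentrated DMSO stock, keeping final DMSO below 1%, and incubated 24 h. Viability (%) = (As − Ab)/(Ac − Ab) × 100, using sample, blank and control wells. Three independent repeats.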

HepG2 cells = test: Cytotoxicity assay; type: cell-based; conditions: 24 h, series of concentrations, DMSO less than 1%, mean ± SD n = 3 (Fig. S16)
Procedure, shortened: as §1

[2] = test system: 786-O (Renal Cell Carcinoma, RCC) xenograft mice; test: In vivo fluorescence imaging and biodistribution, 786-O xenograft
Procedure, shortened: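 Mice received 5 × 10⁶ 786-O cells in PBS subcutaneously in the right hind. At tumour volumes of about 200 mm³, test compound (200 μM, 200 μL) was given intravenously. Whole-body NIR fluorescence was imaged on a Maestro IVIS at 1, 2, 4, 8, 12, 24, 48 and 72 h. Tumour, heart, liver, spleen, lung and kidney were imaged ex vivo at 24 h, and tumour tissue was examined by Bio-TEM. n = 3.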

[3] = Circular dichroism spectroscopy; type: physicochemical; conditions: 10 μM, deionized water, room temperature (Fig. 2c)
Procedure, shortened: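 Samples at 10 μM were scanned on a CD spectrometer at room temperature. Scan speed was 1200 nm min⁻¹ at 1 nm resolution, and the solution background was subtracted to correct spectra. Three independent repeats.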

786-O cells [4] = test: In vitro photostability under NIR laser irradiation; type: cell-based; conditions: for photobleaching of Cy: 20 μM, co-incubated with 786-O cells 4 h at 37 °C, NIR laser irradiation for 40 min (up to 3.60 kJ/cm^2), IVIS
Procedure, shortened: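 786-O cells were seeded at 5 × 10³ per well and allowed to adhere overnight. They were incubated with test compound (20 μM) for 4 h at 37 °C to allow self-assembly. Cells were then irradiated with a near-infrared laser, with fluorescence recorded at 0–40 min in 5 min steps. Three independent repeats.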

[5] = Transmission electron microscopy of self-assembled nanofibers; type: physicochemical; conditions: 50 μM in acetonitrile: H2O = 2:3 mixed solution for 1 week (Fig. 2e, S11)
Procedure, shortened: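 Samples were dissolved in acetonitrile:H₂O 2:3 and stored 7 d to self-assemble fully. Then 10 μL was placed on carbon-coated copper grids and the excess blotted with filter paper after 5 min before TEM. Three independent repeats.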

[6] = ThT and ANS fluorescent probe assay of β-sheet formation; type: physicochemical; conditions: compared with M1 and M2 group (Fig. S10)
[7] = Critical aggregation concentration with fluorescence probe ANS; type: physicochemical; conditions: fluorescence probe ANS (Fig. S8)
MMP-2 = molecular target: T1, MMP-2 (Homo sapiens, UniProt P08253); test: MMP-2 enzyme responsiveness; type: biochemical; conditions: incubated with MMP-2, new peaks for SSGGPLG and R-M1 (Fig. S7)
T1 sequence (P08253 110-660): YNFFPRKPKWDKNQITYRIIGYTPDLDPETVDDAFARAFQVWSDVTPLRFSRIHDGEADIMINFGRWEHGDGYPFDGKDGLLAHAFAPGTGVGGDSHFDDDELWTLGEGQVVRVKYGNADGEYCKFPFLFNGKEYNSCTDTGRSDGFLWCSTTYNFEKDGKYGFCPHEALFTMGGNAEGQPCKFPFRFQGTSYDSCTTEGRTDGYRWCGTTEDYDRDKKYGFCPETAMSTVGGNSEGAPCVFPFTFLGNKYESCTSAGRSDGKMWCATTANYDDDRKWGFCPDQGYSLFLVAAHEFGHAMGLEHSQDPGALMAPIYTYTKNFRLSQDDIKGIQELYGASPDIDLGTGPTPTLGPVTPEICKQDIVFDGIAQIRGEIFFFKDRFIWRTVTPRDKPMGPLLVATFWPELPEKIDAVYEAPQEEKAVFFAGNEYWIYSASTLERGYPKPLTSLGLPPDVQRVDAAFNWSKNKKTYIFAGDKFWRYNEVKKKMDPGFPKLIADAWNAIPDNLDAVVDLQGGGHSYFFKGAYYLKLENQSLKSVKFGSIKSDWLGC

healthy mice = type: in vivo; conditions: 200 μL, n = 4
786-O cells [8] = test: Cellular imaging; type: cell-based; conditions: 20 μM, 15 min, 37 °C (Fig. 3e, S14)
Procedure, shortened: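 Integrin αvβ3-overexpressing 786-O cells were seeded at 2 × 10⁵ cells on confocal dishes and allowed to adhere overnight. They were then exposed to test compound at 20 μM for 15 min. For time-dependent monitoring, cells were washed with PBS and the medium replaced. Imaging used a 40× objective, with fluorescence intensity quantified from images. Three independent repeats.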

[9] = 200 μM, 1 d, 7 d and 14 d post-injection

| Substance | impact on cell viability of 786-O (786-O cells [1]) | impact on cell viability of HepG2 (HepG2 cells) | course of fluorescence at the tumor site ([2]; 786-O xenograft, intravenous, 200 μM, 200 μL, imaged 1-72 h, n = 3) | secondary structure by CD spectrum [3] | photobleaching of Cy (786-O cells [4]) [%] | diameter of self-assembled nanofibers (TEM) [5] [nm] | fluorescence intensity of ThT and ANS probes (β-sheet formation) [6] | critical aggregation concentration (CAC) to form nanofibers [7] [µM] | HPLC peak of intact M1 after incubation with MMP-2 (MMP-2) | liver function index (ALT, AST, ALP, TP, ALB, GLOB) versus PBS (healthy mice; [9]) | renal function indicators (BUN, CRE) versus PBS (healthy mice; [9]) | histology (H&E) of major organs versus PBS (healthy mice; intravenous 200 μM, 1 d post-injection) | nanofibrous structures on tumor cells (Bio-TEM) ([2]; after administration of M1 200 μM, 200 μL (Fig. 4e)) | fluorescence at the tumor site within 1 h, M1 versus M2 ([2]; intravenous, 200 μM, 200 μL, n = 3) | cellular distribution by confocal imaging (786-O cells [8]) | decrease of photodegradation rate of Cy versus M2 (786-O cells [4]; same as photobleaching test, M1 against M2) [%] |
| --- | --- | --- | --- | --- | --- | --- | --- | --- | --- | --- | --- | --- | --- | --- | --- | --- |
| SSGGPGLGYLKLVFFGC(Cy)GRGD [M2] | no impact | no impact | quickly decreased after 4 h and nearly vanished at 72 h | random coiled secondary structure | 81 | – | – | – | – | – | – | – | – | – | – | – |
| YLGKLVFFGC(Cy)GRGD [R-M1] | – | – | – | β-sheet structure | – | 13.4 ± 3.1 | obviously increased | 4.4 | – | – | – | – | – | – | – | – |
| SSGGPLGYLGKLVFFGC(Cy)GRGD [M1] | no impact | no impact | – | random coiled secondary structure | 55 | – | – | – | vanished | no noticeable difference | no noticeable difference | no histological differences | clearly observed | approximately identical fluorescence | distributed on the membrane of 786-O cells | 26 |

Source: publication PMC8892090 (Bioactive Materials, 2021)
